Published values of several laboratories.
Each line is one published result; the experiments were not run side by side.
MTNR1A: Melatonin receptor type 1A (MTNR1A, Homo sapiens, UniProt P48039)

Compound	target	test	setting	measurement	value
C#Cc1n[nH]c2c(-c3cn([C@@H](C)c4ccccn4)c(=O)[nH]c3=O)cc(F)cc12	Rho-associated protein kinase 2 (ROCK2, Homo sapiens, UniProt O75116)	enzyme activity, inhibitor	0.1 µM	inhibition	1.2%
COc1ncccc1-c1cnn2ccc(N3CCN(C(=O)OC(C)C)CC3)nc12	Serine/threonine-protein kinase ULK3 (ULK3, Homo sapiens, UniProt Q6PHR2)	binding, competition with immobilised ligand	1 µM	remaining binding	54%
Cc1nn(C)cc1-c1nc2c(N3CCN(Cc4ccc(Cl)cc4)CC3)c(Cl)cnc2[nH]1	Receptor-type tyrosine-protein kinase FLT3 (FLT3, Homo sapiens, UniProt P36888)	binding, competition with immobilised ligand	1 µM	remaining binding	0.4%
CCN(CC)CCCC[C@H](NC(=O)[C@H](CC(C)C)NC(=O)[C@H](C)NC(=O)[C@H](Cc1ccccc1)NC(=O)c1ccc(C(C)(C)C)cc1)C(=O)N[C@@H](CO)C(=O)OC	B2 bradykinin receptor (BDKRB2, Homo sapiens, UniProt P30411)	ligand displacement, radioligand	10 µM	remaining binding	107%
COc1ccc2cccc(C(CO)CNC(=O)CF)c2c1 (centres unmarked)	MTNR1A	GTPγS binding, agonist, radiometric	cell membranes	Emax	47%
Nc1ncc(-c2nc(N3CCOCC3)nc(N3CCOCC3)n2)c(C(F)F)n1	Serine/threonine-protein kinase DCLK3 (DCLK3, Homo sapiens, UniProt Q9C098)	binding, competition with immobilised ligand	10 µM	remaining binding	73%
COc1ccc2[nH]cc(CCNC(=O)CI)c2c1	MTNR1A	GTPγS binding, agonist, radiometric	cell membranes	Emax	83%
CNC1(c2ccccc2Cl)CCCCC1=O (racemic)	Fatty-acid amide hydrolase 1 (FAAH, Homo sapiens, UniProt O00519)	enzyme activity, inhibitor	30 µM	inhibition	2%
